Experimental data collected from several papers.
Protocols differ between the studies behind these lines.
PDGFRA: Platelet-derived growth factor receptor alpha (PDGFRA, Homo sapiens, UniProt P16234)
PDGFRA V561D: Platelet-derived growth factor receptor alpha (PDGFRA, Homo sapiens, UniProt P16234, V561D)
PDGFRA T674I: Platelet-derived growth factor receptor alpha (PDGFRA, Homo sapiens, UniProt P16234, T674I)
PDGFRA D842V: Platelet-derived growth factor receptor alpha (PDGFRA, Homo sapiens, UniProt P16234, D842V)

target | assay | conditions | measurement | result | SMILES
PDGFRA | enzyme activity, inhibitor, radiometric | 1 µM | remaining activity | 97% | CC(C)(C)c1nc2c(s1)c1nc(N)ncc1c1ccc(NS(=O)(=O)c3c(F)cccc3F)c(F)c12
PDGFRA | cell-free assay | 0.5 µM | remaining signal | 98.8% | Oc1ccc(-c2nc(-c3ccncc3)c(-c3ccc(F)cc3)[nH]2)cc1
PDGFRA | enzyme activity, inhibitor, radiometric | 1 µM | remaining activity | 60% | COc1cc(Nc2cnc(C#N)c(O[C@H](C)CN(C)C)n2)ncc1-c1cnn(C)c1
PDGFRA V561D | enzyme activity, inhibitor | 10 µM | remaining activity | 6% | CCCOc1ccc(OC)c(F)c1C(=O)c1ccc(C(=O)N[C@@H]2CNC[C@H]2NC(=O)c2ccc3[nH]ncc3c2)cc1
PDGFRA | enzyme activity, inhibitor | 1 µM | activity vs control | 4% | Cc1ccc(C(=O)NCc2ccsc2)cc1C#Cc1cn(C(C)C)c2ncnc(N)c12
PDGFRA | cell-free assay, competition with immobilised ligand | 1 µM | remaining binding | 80% | Cc1nccc(COC(=O)N2C[C@@H]3[C@@H](CNC(=O)c4ccc5[nH]nnc5c4)[C@@H]3C2)n1
PDGFRA | cell-free assay, inhibitor | 0.5 µM | remaining signal | 13.9% | Cc1ccc(Nc2nccc(N(C)c3ccc4c(C)n(C)nc4c3)n2)cc1S(N)(=O)=O
PDGFRA | cell-free assay, competition with immobilised ligand | 1 µM | remaining binding | 97% | N#CC1(c2ccccn2)CCN(Cc2cc(C(=O)N3CCCC3)c(=O)n3ccccc23)CC1
PDGFRA T674I | enzyme activity, inhibitor | 0.1 µM | inhibition | -0.2% | CC/C(=N\NC(=O)NCc1cccc(O)c1)c1ccc(O)c(C)c1O
PDGFRA | enzyme activity, inhibitor | 1 µM | activity vs control | 92% | COc1cc(/C=C/C(=O)CC(=O)/C=C/c2ccc(O)c(OC)c2)ccc1O
PDGFRA | cell-free assay, competition with immobilised ligand | 1 µM | remaining binding | 87% | COc1ccc2c(c1)O[C@H](c1ccc(OC)c(OC)c1)C[C@@H]2NC(=O)C1(c2ccc3c(c2)OC(F)(F)O3)CC1
PDGFRA | enzyme activity, inhibitor | 1 µM | remaining activity | 44.5% | CC(C)(O)[C@H]1CC[C@H](Nc2ccc3ncc(-c4cccc(C(F)(F)F)c4)n3n2)CC1
PDGFRA | cell-free assay, competition with immobilised ligand | 1 µM | remaining binding | 95% | O=C(Nc1ccc(Oc2ccc(F)cc2)cc1)N1CCc2ncccc2[C@H]1c1ccc(F)cc1
PDGFRA D842V | enzyme activity, inhibitor | 0.1 µM | activity vs control | 28% | Cc1cc(NC(=O)c2cccc3cc(-c4cccc5[nH]nc(N)c45)ccc23)ccc1F
PDGFRA | cell-free assay, inhibitor | 10 µM | remaining signal | 60% | Cc1ccc(NC(=O)c2ccc(C)c(C(F)(F)F)c2)cc1C#Cc1nn(C2CCC(O)CC2)c2ncnc(N)c12 (centres unmarked)
PDGFRA T674I | enzyme activity, inhibitor | 1 µM | inhibition | 9% | COc1cc2ncnc(Nc3ccc(Oc4ccccc4)c(C)c3C)c2cc1OC
PDGFRA | cell-free assay, competition with immobilised ligand | 1 µM | remaining binding | 100% | COc1ccc2cc(OCC3(C(=O)O)CN(C(=O)c4ccc(F)cc4)C3)ccc2c1
PDGFRA | enzyme activity, inhibitor | 5 µM | remaining activity | 107% | O=C(Nc1cnn(-c2csc(C(=O)NC3COC3)c2)c1)Nc1c(F)cccc1Cl
PDGFRA V561D | enzyme activity, inhibitor | 10 µM | inhibition | 100% | CNC(=O)c1cc(Oc2ccc(NC(=O)Nc3ccc(Cl)c(C(F)(F)F)c3)cc2)ccn1
PDGFRA | cell-free assay, competition with immobilised ligand | 1 µM | remaining binding | 88% | Cc1nc(Cc2cccc(C(F)(F)F)c2)sc1-c1ccc(C(N)=O)nc1
PDGFRA | cell-free assay | 0.5 µM | remaining signal | 70.3% | O=C1Nc2ccc(Cl)cc2C1=Cc1cc(Cl)c(O)c(Cl)c1
PDGFRA | enzyme activity, inhibitor, radiometric | 1 µM | activity vs control | 70% | FC(F)(F)Oc1cccc(-c2cnc3ccc(-c4ccncc4)nn23)c1
PDGFRA | cell-free assay, competition with immobilised ligand | 1 µM | remaining binding | 100% | CN(C)C(=O)Cn1cc(-c2nc([C@@](C)(c3ccc(-c4cnc(N)nc4)cc3)C3CC3)no2)cn1
PDGFRA T674I | enzyme activity, inhibitor | 1 µM | inhibition | 0% | COc1cc2ncnc(Nc3ccc(Oc4ccccc4)cc3C)c2cc1OC
PDGFRA | enzyme activity, inhibitor | 5 µM | remaining activity | 95.2% | O=C(Nc1cnn(-c2csc(C(=O)NC3COC3)c2)c1)Nc1ccccc1Cl
PDGFRA | cell-free assay, competition with immobilised ligand | 1 µM | remaining binding | 100% | CN1CCN(c2cnc3c(C4CCN(C(=O)c5ccc(OC(F)(F)F)cc5N)CC4)ncnc3c2)CC1
PDGFRA V561D | enzyme activity, inhibitor | 0.1 µM | inhibition | 45% | COc1cc(-c2cc(-c3ccc(N4CCNCC4)cc3)cnc2N)cc(OC)c1OC
PDGFRA | enzyme activity, inhibitor | 0.5 µM | activity vs control | 5.9% | Cc1ccc(NC(=O)c2ccc(CN3CCN(C)CC3)cc2)cc1Nc1nccc(-c2cccnc2)n1
PDGFRA D842V | enzyme activity, inhibitor, radiometric | 1 µM | remaining activity | 104% | Cc1cnc(NC2CCOCC2)nc1-n1cnc(C(=O)NC(CN)c2cc(F)cc(Cl)c2)c1 (centres unmarked)
